Test results: article PMC7376976 (Bioorganic & medicinal chemistry letters, 2020)

How the values were obtained:
ΔFosB/JunD heterodimer = molecular target: T1, ΔFosB/JunD heterodimer (Homo sapiens, UniProt P17535+P53539); format: binding
T1 sequence (P53539 1-237 isoform P53539-11): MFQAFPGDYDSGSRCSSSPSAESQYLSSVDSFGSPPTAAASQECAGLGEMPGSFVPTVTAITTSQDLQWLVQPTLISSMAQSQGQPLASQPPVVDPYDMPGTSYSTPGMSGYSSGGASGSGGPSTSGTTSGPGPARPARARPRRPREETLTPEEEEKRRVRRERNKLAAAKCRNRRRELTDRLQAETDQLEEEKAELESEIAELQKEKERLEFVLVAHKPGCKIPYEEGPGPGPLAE
T1 sequence (P17535 1-347): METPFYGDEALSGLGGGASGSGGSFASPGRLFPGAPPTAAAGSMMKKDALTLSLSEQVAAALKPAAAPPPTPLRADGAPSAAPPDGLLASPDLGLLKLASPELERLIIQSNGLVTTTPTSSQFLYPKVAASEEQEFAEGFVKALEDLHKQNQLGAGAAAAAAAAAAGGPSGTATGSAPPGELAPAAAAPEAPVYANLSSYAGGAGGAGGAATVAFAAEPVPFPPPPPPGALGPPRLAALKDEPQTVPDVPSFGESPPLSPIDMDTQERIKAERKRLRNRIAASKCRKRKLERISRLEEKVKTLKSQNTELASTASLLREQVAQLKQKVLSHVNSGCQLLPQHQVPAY
In short: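 Annealed 19-mer cdk5 AP-1 duplex, TAMRA-labelled at both 5′ ends, used at 25 nM in 20 mM HEPES pH 7.5, 150 mM NaCl. Added to test compound (10 concentrations, 0–200 μM, quadruplicate) for 5 min, then ΔFosB/JunD at 280 nM (as monomers) for 15 min. FP read at excitation 530/540 nm, emission 590 nm. Oligo-only wells set 100% inhibition. Four-parameter IC50; mean ± SD of two days.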

ΔFosB homodimer = molecular target: T2, ΔFosB homodimer (Homo sapiens, UniProt P53539); format: binding
T2 sequence (P53539 1-237 isoform P53539-11): T1 sequence (P53539 1-237 isoform P53539-11)
In short: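 Test compound serially diluted (10 concentrations, 0–200 μM, quadruplicate). Annealed 19-mer cdk5 AP-1 duplex, TAMRA-labelled at both 5′ ends, added at 25 nM in 20 mM HEPES pH 7.5, 50 mM NaCl for 5 min. ΔFosB then added at 320 nM (as monomers) for 15 min. FP read at excitation 530 or 540 nm, emission 590 nm. Four-parameter IC50; mean ± SD of two independent days.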

SMILES | activity in FP-assay against ΔFosB/JunD heterodimers (in words) (ΔFosB/JunD heterodimer) | activity in FP-assay against ΔFosB homodimers (in words) (ΔFosB homodimer)
CCOC(=O)c1nc2c(C)cccc2c2c1CCC2 [Compound 20] | little activity even at 100 μM or higher | little activity even at 100 μM or higher
COc1cccc2c1NC(C(=O)O)C1CCCC21 (stereo not shown) [Compound 14] | lacked significant activity | lacked significant activity
Cc1cccc2c3c(c(C(=O)O)nc12)CCC3 [Compound 21] | little activity even at 100 μM or higher | little activity even at 100 μM or higher
COc1cc(OC)c2c(C(=O)O)nc3c(OC)cccc3c2c1 [Compound 25] | lacked activity | lacked activity
COc1cccc2c1N(C(C)=O)C(C(=O)O)C1CC=CC21 (stereo not shown) [Compound 13] | lacked significant activity | lacked significant activity
